Converted amounts (≈) assume the structure as drawn.
Key:
MCF7 = test: Anticancer activity against human cells MCF7 cells assessed as growth inhibition after 48 hrs by MTT assay; assay type: functional, cell-based; details: MCF7, 48 h
In short: (§1)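 Cells grown in MEM with 10% heat-inactivated FBS, penicillin, streptomycin and amphotericin-B at 37 °C, 5% CO2, and trypsinized with TPVG. Seeded at 1 × 10⁴ cells/well and allowed to adhere for 24 h, then exposed to a range of concentrations for 48 h. MTT (2 mg/mL in PBS) added for 3 h, formazan dissolved in isopropanol, A540 read. Growth inhibition calculated as (control − test)/control × 100.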

HepG2 = test: Anticancer activity against human cells HepG2 cells assessed as growth inhibition after 48 hrs by MTT assay; assay type: functional, cell-based; details: HepG2, 48 h; in short: as §1

SMILES | IC50 (MCF7) [µg/mL] | IC50 (HepG2) [µg/mL]
CCOc1cccc(C2C3=C(CC(C)(C)CC3=O)NC3=C2C(=O)CC(C)(C)C3)c1 | 4.5 (≈ 11.4 µM) | 4.8 (≈ 12.2 µM)
COc1cccc2c1C(=O)c1c(O)c3c(c(O)c1C2=O)C[C@@](O)(C(=O)CO)C[C@@H]3O[C@H]1C[C@H](N)[C@H](O)[C@H](C)O1 [DOXORUBICIN] | 1.09 (≈ 2.01 µM) | 1.21 (≈ 2.23 µM)
CC1(C)CC(=O)C2=C(C1)NC1=C(C(=O)CC(C)(C)C1)C2c1cccc(C#N)c1 | 4.7 (≈ 12.6 µM) | 1.4 (≈ 3.74 µM)
CC1(C)CC(=O)C2=C(C1)NC1=C(C(=O)CC(C)(C)C1)C2c1ccccc1O | 5.9 (≈ 16.1 µM) | 2.6 (≈ 7.11 µM)
CC1(C)CC(=O)C2=C(C1)NC1=C(C(=O)CC(C)(C)C1)C2c1cc(F)ccc1O | 6.2 (≈ 16.2 µM) | 8.6 (≈ 22.4 µM)

Second part, the compound after the results:

IC50 (MCF7) [µg/mL] | IC50 (HepG2) [µg/mL] | SMILES
5.3 (≈ 11.6 µM) | 2.2 (≈ 4.8 µM) | COc1ccc(C2C3=C(CC(C)(C)CC3=O)NC3=C2C(=O)CC(C)(C)C3)cc1Br
9.6 (≈ 25.3 µM) | 8.2 (≈ 21.6 µM) | COc1ccc(C2C3=C(CC(C)(C)CC3=O)NC3=C2C(=O)CC(C)(C)C3)cc1
5 (≈ 12.2 µM) | 1.6 (≈ 3.91 µM) | COc1ccc(C2C3=C(CC(C)(C)CC3=O)NC3=C2C(=O)CC(C)(C)C3)c(OC)c1

— ChEMBL document CHEMBL3352785, “Study on one-pot four-component synthesis of 9-aryl-hexahydro-acridine-1,8-diones using SiO2-I as a new heterogeneous catalyst and their anticancer activity” (Bioorg Med Chem Lett, 2014)
